# Source: ChEMBL document CHEMBL4732122, “Pleiotropic prodrugs: Design of a dual butyrylcholinesterase inhibitor and 5-HT receptor antagonist with therapeutic interest in Alzheimer's disease” (Eur J Med Chem, 2021)
# Where “and” joins values, the source holds several entries; their conditions need not be identical. Identical values can stand only once. Calls of active or inactive are those of the source. The rule behind the calls is not given here.
# What was measured:
# [1] = target: T1, 5-hydroxytryptamine receptor 6 (Homo sapiens, UniProt P50406); assay: Displacement of [3H]-LSD from human 5HT6 receptor expressed in HEK293 cell membrane measured after 60 mins; type: cell membranes
# [2] = Effect on spontaneous locomotory activity in NMRI mouse at 1 to 10 mg/kg, ip measured for 30 mins; type: ADME, organism-based; details: in vivo, 0.5 h, dose 1-10 mg/kg
# In short: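 Mice dosed ip at 1, 3 or 10 mg/kg in 0.9% NaCl, 30 min before test; chlorpromazine 3 mg/kg as depressive reference. Locomotion counted as infrared beam breaks in individual cages of an actimeter over 30 min. n = 8 per group; analyzed by ANOVA.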
# [3] = target: T1, 5-hydroxytryptamine receptor 6; assay: Antagonist activity at human 5HT6 receptor expressed in COS-7 cells assessed as inhibition of 5HT-induced cAMP accumulation preincubated for 7 mins followed by 5-HT addition and measured after 10 mins by HTRF assay; type: functional, cell-based, COS7
# In short: (§1)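 COS-7 cells grown in DMEM with 10% dialyzed FCS, transiently transfected by electroporation with HA-tagged 5-HT6R plasmid, seeded. 24 h later, ligands added at 37 °C for 7 min. Cells lysed in 0.1% Triton X-100 and cAMP read by HTRF. Log IC50 is mean ± SEM of three experiments.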
# [4] = Toxicity of compound in ip dosed NMRI mouse assessed as mortality after 24 hrs; type: organism-based; details: in vivo
# In short: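 Mice in groups of four given 1, 10 or 100 mg/kg ip in 0.9% NaCl. Behavioral and neurological signs scored by standardized observation at 30 min, 3 h and 24 h. Approximate LD50 from mortality at 24 h. Amphetamine 2 mg/kg and chlorpromazine 10 mg/kg served as references.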
# [5] = system: Mus musculus; assay: Reversal of scopolamine-induced working memory deficit in NMRI mouse assessed as increase in spontaneous alteration at 10 mg/kg, ip measured after 30 mins by Y-maze test; type: functional, organism-based
# In short: (§2)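 Compound 10 mg/kg ip in 0.9% NaCl given 30 min before test. Scopolamine 0.5 mg/kg or MK801 0.1 mg/kg given sc 20 min before test to induce the deficit. Mouse placed in a three-arm Y maze for a 5 min session; arm-entry sequence recorded by an observer to score spontaneous alternation. n = 9 per group.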
# [6] = target: T1, 5-hydroxytryptamine receptor 6; assay: Displacement of [3H]-LSD from human 5HT6 receptor expressed in HEK293 cell membrane at 10^-5 M measured after 60 mins relative to control; type: cell membranes; details: dose 10.0 µM
# [7] = target: T2, Cholinesterase (Homo sapiens, UniProt P06276); assay: Inhibition of human BuChE at 10^-5 M using butyrylthiocholine iodide as substrate peincubated for 5 mins followed by substrate addition by DTNB-reagent based Ellman's method relative to control; details: dose 10.0 µM
# [8] = system: Mus musculus; assay: Reversal of MK801-induced working memory deficit in NMRI mouse assessed as increase in spontaneous alteration at 10 mg/kg, ip measured after 30 mins by Y-maze test; type: functional, organism-based; in short: as §2
# [9] = species on record: Homo sapiens; assay: Selectivity index, ratio of IC50 for human BuChE to IC50 for human erythrocyte AChE
# [10] = target: T1, 5-hydroxytryptamine receptor 6; assay: Displacement of [3H]-LSD from human 5HT6 receptor expressed in HEK293 cell membrane at 10^-6 M measured after 60 mins relative to control; type: cell membranes; details: dose 1.0 µM
# In short: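 Membranes of HEK-293 cells transiently expressing human 5-HT6R (4 µg protein) incubated in duplicate for 60 min at 37 °C with 2.5 nM [3H]-LSD and drug at 10^-6 or 10^-8 M. Buffer was 25 mM Tris-HCl pH 7.4 with 0.5 mM EDTA. Filtered on GF/C and washed with ice-cold Tris buffer. Non-specific binding defined with 100 µM serotonin.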
# [11] = target: T3, Acetylcholinesterase (Homo sapiens, UniProt P22303); assay: Inhibition of human erythrocyte AChE at 10^-6 M using acetylthiocholine iodide as substrate peincubated for 5 mins followed by substrate addition by DTNB-reagent based Ellman's method relative to control; details: dose 1.0 µM
# In short: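 Human erythrocyte AChE diluted in 20 mM HEPES pH 8 with 0.1% Triton X-100 (0.05 U final). Preincubated 5 min at 25 °C with compound and 0.3 mM DTNB in phosphate buffer pH 7.4. Reaction started with 1 mM acetylthiocholine iodide.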
# [12] = target: Cholinesterase (Equus caballus) (UniProt P81908); assay: Mixed type inhibition of equine BuchE at 10 to 500 nM using varying levels of butyrylthiocholine iodide as substrate by Lineweaver-Burk plot analysis; details: dose 10-500 nM
# In short: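 Ellman method with equine BuChE. Butyrylthiocholine iodide varied from 0.1 to 1 mM, inhibitor at 10, 50, 100 and 500 nM. Double-reciprocal plots of 1/velocity versus 1/[substrate] used to assign the inhibition mode.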
# [13] = target: T1, 5-hydroxytryptamine receptor 6; assay: Antagonist activity at human 5HT6 receptor expressed in COS-7 cells assessed as inhibition of 5HT-induced cAMP accumulation preincubated for 7 mins followed by 5-HT addition and measured after 10 mins by HTRF assay relative to control; type: functional, cell-based; set-up: scale not given: the % may be the effect or the level left; details: COS7, filed as antagonist
# In short: as §1, with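 “min. Then 5-HT (5.10^-7 M final) plus RO-20-1724 (0.1 mM final) added for 10 min at 37 °C.” for “min.”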
# [14] = target: T2, Cholinesterase; assay: Inhibition of human BuChE using butyrylthiocholine iodide as substrate peincubated for 5 mins followed by substrate addition by DTNB-reagent based Ellman's method
# [15] = target: T3, Acetylcholinesterase; assay: Inhibition of human erythrocyte AChE using acetylthiocholine iodide as substrate peincubated for 5 mins followed by substrate addition by DTNB-reagent based Ellman's method
# [16] = Stability of compound in PBS buffer at pH 7.4 assessed as equine BuChE mediated decarbamoylation of compound at 5 uM incubated for 24 hrs by HPLC-LC/MS analysis; type: physicochemical; details: pH 7.4, 24 h
# In short: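 Compound (5 µM) incubated in PBS pH 7.4 at 25 °C with 250 U/mL BuChE, or without enzyme as control. After incubation, extracted with ethyl acetate, evaporated and taken up in acetonitrile. Analyzed by C18 reversed-phase HPLC (water/acetonitrile with 0.1% formic acid, detection 280 nm) and LC-MS.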
# T2 sequence (P06276 whole entry): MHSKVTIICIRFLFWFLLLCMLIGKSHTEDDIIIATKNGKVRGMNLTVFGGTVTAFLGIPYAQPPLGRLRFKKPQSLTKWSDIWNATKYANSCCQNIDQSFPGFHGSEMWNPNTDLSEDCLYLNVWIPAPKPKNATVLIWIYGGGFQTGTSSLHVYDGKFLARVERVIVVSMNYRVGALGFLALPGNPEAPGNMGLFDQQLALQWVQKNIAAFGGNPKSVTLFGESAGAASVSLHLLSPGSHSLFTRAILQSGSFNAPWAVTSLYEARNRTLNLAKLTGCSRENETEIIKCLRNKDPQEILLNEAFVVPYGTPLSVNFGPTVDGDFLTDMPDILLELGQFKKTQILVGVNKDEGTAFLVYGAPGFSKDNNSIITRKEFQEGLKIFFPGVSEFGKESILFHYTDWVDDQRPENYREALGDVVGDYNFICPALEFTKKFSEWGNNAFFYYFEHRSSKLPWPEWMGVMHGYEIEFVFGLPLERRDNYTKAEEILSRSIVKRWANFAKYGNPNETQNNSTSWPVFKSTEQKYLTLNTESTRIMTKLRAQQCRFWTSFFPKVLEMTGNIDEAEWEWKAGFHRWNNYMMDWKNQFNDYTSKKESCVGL
# T3 sequence (P22303 whole entry): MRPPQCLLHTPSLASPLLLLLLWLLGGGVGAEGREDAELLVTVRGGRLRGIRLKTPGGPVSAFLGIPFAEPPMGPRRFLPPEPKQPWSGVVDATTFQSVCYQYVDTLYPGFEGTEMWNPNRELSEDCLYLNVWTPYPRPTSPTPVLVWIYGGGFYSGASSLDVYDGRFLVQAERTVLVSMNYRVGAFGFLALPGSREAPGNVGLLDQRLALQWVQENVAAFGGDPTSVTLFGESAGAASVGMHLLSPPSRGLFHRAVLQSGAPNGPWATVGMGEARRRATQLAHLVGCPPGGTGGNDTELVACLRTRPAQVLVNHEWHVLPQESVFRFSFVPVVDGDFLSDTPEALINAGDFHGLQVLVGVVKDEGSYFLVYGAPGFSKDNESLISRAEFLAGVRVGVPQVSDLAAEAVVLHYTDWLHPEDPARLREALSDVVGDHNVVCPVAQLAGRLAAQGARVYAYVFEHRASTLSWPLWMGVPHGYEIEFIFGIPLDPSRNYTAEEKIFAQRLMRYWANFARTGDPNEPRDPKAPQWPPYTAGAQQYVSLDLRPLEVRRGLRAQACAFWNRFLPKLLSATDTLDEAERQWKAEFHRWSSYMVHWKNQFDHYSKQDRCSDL
# T1 sequence (P50406 whole entry): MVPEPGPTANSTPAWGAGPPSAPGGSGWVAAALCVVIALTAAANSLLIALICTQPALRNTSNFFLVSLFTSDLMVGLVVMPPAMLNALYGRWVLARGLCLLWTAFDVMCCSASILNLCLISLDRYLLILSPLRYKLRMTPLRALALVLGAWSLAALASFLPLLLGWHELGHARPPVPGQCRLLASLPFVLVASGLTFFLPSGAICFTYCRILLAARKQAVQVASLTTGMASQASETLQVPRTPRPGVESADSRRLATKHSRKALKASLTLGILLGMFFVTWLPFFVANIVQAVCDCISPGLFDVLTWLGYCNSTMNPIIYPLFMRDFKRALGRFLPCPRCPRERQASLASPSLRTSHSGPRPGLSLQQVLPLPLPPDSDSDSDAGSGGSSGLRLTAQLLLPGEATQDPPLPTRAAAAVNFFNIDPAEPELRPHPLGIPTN
# Cholinesterase (Equus caballus), sequence (P81908 whole entry): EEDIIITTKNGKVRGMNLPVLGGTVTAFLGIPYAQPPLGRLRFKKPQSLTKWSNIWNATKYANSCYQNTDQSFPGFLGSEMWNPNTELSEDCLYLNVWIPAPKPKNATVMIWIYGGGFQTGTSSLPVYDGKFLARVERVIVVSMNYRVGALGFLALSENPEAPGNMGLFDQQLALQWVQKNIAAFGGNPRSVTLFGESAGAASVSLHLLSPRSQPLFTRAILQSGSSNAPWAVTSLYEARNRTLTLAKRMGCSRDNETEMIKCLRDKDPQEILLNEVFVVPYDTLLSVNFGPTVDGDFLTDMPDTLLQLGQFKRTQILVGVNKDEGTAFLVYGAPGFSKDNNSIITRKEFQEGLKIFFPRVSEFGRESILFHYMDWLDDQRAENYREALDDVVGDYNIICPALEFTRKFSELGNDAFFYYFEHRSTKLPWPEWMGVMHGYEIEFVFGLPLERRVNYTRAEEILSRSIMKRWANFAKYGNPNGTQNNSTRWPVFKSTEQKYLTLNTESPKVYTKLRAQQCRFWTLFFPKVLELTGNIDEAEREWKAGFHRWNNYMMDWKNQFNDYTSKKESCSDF
structure (smiles),measurement,setting,value
O=C(O)/C=C/C(=O)O.Oc1cccc(CNCCc2c[nH]c3cc(F)ccc23)c1,Ki,[1],4.3 nM
same,Activity,[2],Non-Toxic
same,IC50,[3],2000 nM
same,LD50 at 24 h,[4],> 100 mg/kg
CCN(C)C(=O)Oc1cccc(CNCCc2c[nH]c3cc(F)ccc23)c1 [listing 1 of 2 here],Activity,[5],Active
same,inhibition,[6],24% and 32%
same,inhibition,[7],93% and 97%
same,Activity,[8],inactive
same,Ratio IC50,[9],0.06 and 0.05
same,inhibition,[10],37%
same,inhibition,[10]; filed as antagonist,53%
same,inhibition,[11],9% and 5%
same,inhibition,[12],Active
Oc1cccc(CNCCc2c[nH]c3cc(F)ccc23)c1 [listing 1 of 2 here],Ki,[1],11.4 nM
Oc1cccc(CNCCc2c[nH]c3cc(F)ccc23)c1 [listing 2 of 2 here],Activity,[5],inactive
same,inhibition,[6],33%
same,inhibition,[6]; filed as antagonist,48%
same,Activity,[13],87.2%
same,inhibition,[7],11% and 8%
same,Activity,[8],Active
same,inhibition,[10]; filed as antagonist,104% and 85%
same,inhibition,[11],8% and 2%
C[C@]12N[C@H](Cc3ccccc31)c1ccccc12 [DIZOCILPINE],IC50,[14],16000 nM
CCN(C)C(=O)Oc1cccc(CNCCc2c[nH]c3cc(F)ccc23)c1 [listing 2 of 2 here],IC50,[15],16500 nM
same,IC50,[14],927 nM
CCN(C)C(=O)Oc1cccc(CNCCc2c[nH]c3cc(F)ccc23)c1.O=C(O)/C=C/C(=O)O,Drug metabolism,[16],Metabolite_Detected
same,Activity,[2],Non-Toxic
same,IC50,[15],17600 nM
same,LD50 at 24 h,[4],> 100 mg/kg
same,IC50,[14],835 nM
Fc1ccc2c(CCNCc3cccc(OCc4ccccc4)c3)c[nH]c2c1,inhibition,[6],14%
same,inhibition,[7],2%
same,inhibition,[10]; filed as antagonist,103%
same,inhibition,[11],4%
Fc1ccc2c(CCNCc3cccc(OCC(F)(F)C(F)F)c3)c[nH]c2c1,inhibition,[6]; filed as antagonist,88%
same,Activity,[13],101%
same,inhibition,[10]; filed as antagonist,106%
same,inhibition,[11],6%
